Assay results published in ChEMBL document CHEMBL1649127, “In vivo and in vitro efficacy of amodiaquine monotherapy for treatment of infection by chloroquine-resistant Plasmodium vivax” (Antimicrob Agents Chemother, 2009).

Legend:
Plasmodium vivax [1] = assay: Antimalarial activity against chloroquine-resistant Plasmodium vivax by Giemsa staining; assay type: functional, organism-based
Procedure, shortened: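 Ex vivo P. vivax isolates came from clinic outpatients with parasitemia >5,000 μl−1 and were tested with a modified WHO microtest. Incubation ran until the drug-free control reached ≥40% schizonts. Giemsa-stained thick smears from each well were read for schizonts per 200 asexual parasites and normalized to control. IC50 was derived by nonlinear regression.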

Homo sapiens [2] = assay: Toxicity in patient infected with chloroquine-resistant Plasmodium vivax assessed as occurrence of vomiting at total dose of 30 mg/kg administered as three daily doses measured […]; assay type: organism-based; set-up: dose 30 mg/kg; settings: in vivo
Procedure, shortened: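 Three daily oral doses of amodiaquine, 30 mg base/kg total, were given under observation for 60 min. Patients who vomited were withdrawn and retreated with oral quinine. Children received crushed tablet suspended in water.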

Plasmodium vivax [3] = assay: Antimalarial activity against chloroquine-resistant Plasmodium vivax infected in human assessed as clearance of peripheral parasitemia at total dose of 30 mg/kg administered as three daily doses measured within 24 hrs post dose; assay type: functional
Procedure, shortened: (§1)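 Oral amodiaquine 30 mg base/kg total, given as three daily doses. For children, the tablet was crushed and given as a suspension in water. Primaquine […] for 14 days was withheld until day 28 if there was no G6PD deficiency.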

Plasmodium vivax [4] = assay: Antimalarial activity against chloroquine-resistant Plasmodium vivax infected in human assessed as clearance of peripheral parasitemia at total dose of 30 mg/kg administered as three daily doses measured 48 hrs post dose; assay type: functional; procedure, shortened: as §1
Homo sapiens [5] = assay: Toxicity in patient infected with chloroquine-resistant Plasmodium vivax assessed as occurrence of anemia at total dose of 30 mg/kg administered as three daily doses measured 7 days post dose; assay type: organism-based; set-up: dose 30 mg/kg; settings: in vivo, 168 h
Procedure, shortened: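 Patients received oral amodiaquine 30 mg base/kg split over three daily doses, with 60-min observation after each dose. Children were given crushed tablet in water. Anemia was defined as hemoglobin <10 g/dl. Primaquine was deferred to day 28.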

Plasmodium vivax [6] = assay: Antimalarial activity against chloroquine-Resistant Plasmodium vivax infected in human assessed as parasite recurrence rate at total dose of 30 mg/kg administered as three daily doses measured on day 28 post dose; assay type: functional; procedure, shortened: as §1
Homo sapiens [7] = assay: Toxicity in human infected with chloroquine-Resistant Plasmodium vivax assessed as occurrence of nausea at total dose of 30 mg/kg administered as three daily doses; assay type: organism-based; set-up: dose 30 mg/kg; settings: in vivo; procedure, shortened: as §1
Homo sapiens [8] = assay: Toxicity in patient infected with chloroquine-resistant Plasmodium vivax assessed as occurrence of anemia at total dose of 30 mg/kg administered as three daily doses measured 28 days post dose; settings: in vivo, 672 h

Compound `CCN(CC)CCCC(C)Nc1ccnc2cc(Cl)ccc12` (stereo not drawn) [CHLOROQUINE] has an IC50 (Plasmodium vivax [1]) of 52.7 nM.

In the case of `CCCCN(CCCC)CC(O)c1cc(Cl)cc2c1-c1ccc(Cl)cc1/C2=C/c1ccc(Cl)cc1` (stereo not drawn) [LUMEFANTRINE], the IC50 (Plasmodium vivax [1]) is reported as 16 nM.

`C[C@H]1[C@H](OC(=O)CCC(=O)O)O[C@@H]2O[C@@]3(C)CC[C@H]4[C@H](C)CC[C@@H]1[C@@]24OO3` [ARTESUNATE] gave an IC50 (Plasmodium vivax [1]) of 1.29 nM.

Work on `CCN(CC)Cc1cc(Nc2ccnc3cc(Cl)ccc23)ccc1O.Cl` yielded an Activity (Homo sapiens [2]) of 4.6%, an Activity (Plasmodium vivax [3]) of 52% and an Activity (Plasmodium vivax [4]) of 91%. It also gave an Activity (Homo sapiens [5]) of 30%, an Activity (Plasmodium vivax [6]) of 22.8% and an IC50 (Plasmodium vivax [1]) of 11.3 nM. For the same compound, the Activity (Homo sapiens [7]) was 4.5% and the Activity (Homo sapiens [8]) was “Non-toxic”.

With `Clc1ccc2c(N3CCN(CCCN4CCN(c5ccnc6cc(Cl)ccc56)CC4)CC3)ccnc2c1` [PIPERAQUINE] the IC50 (Plasmodium vivax [1]) was 17.5 nM.

In the case of `OC(c1cc(C(F)(F)F)nc2c(C(F)(F)F)cccc12)C1CCCCN1` (stereo not drawn) [MEFLOQUINE], the IC50 (Plasmodium vivax [1]) is reported as 8.2 nM.
